This is a sample that favours compounds with a hit; in the whole collection about 4.9% have one here.
NF-kB neuron act: raises NF-kB expression in human neuronal cells | NF-kB reporter expression; active compounds read high | fold change at 12.5 µM | 190,000 compounds, 1.6% hits; in the data active = fold change above about 3.3
STAT3 act: STAT3 signaling activation; U3A cells, IL-6 STAT3-luciferase reporter, luminescence; 100% = signal with IL-6 EC80 alone; 190,000 compounds, 0.91% hits; activation (% of control), % at 5.6 µM;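 active = activation above the screen-wide mean of compound activation plus 3 SD, cut at about 130% in these data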;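 also: 0% = background luminescence of wells with medium and substrate only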
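Material: STAT1-lacking human U3A cells, STAT3 luciferase reporter | Benchmarks: IL-6-only wells as 100% reference | Probe or stimulus: IL-6 (33 ng/mL) | Timing: Compound 1 h, then IL-6 6 h at 37 °C | Detection: Luminescence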
STAT1 inh: reduces IFN-gamma driven STAT1 reporter signal | NIH 3T3 STAT1-luciferase reporter, luminescence | inhibition, % at 5.5 µM | 200,000 compounds, 0.35% hits | AID 920;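 active = inhibition above a set limit, the mean inhibition across all tested compounds plus 3 SD, cut at about 34% in these data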;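 also: 0% = IFN-gamma with DMSO and 100% = IFN-gamma with 300 µM nifuroxazide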
APP 5'UTR act: APP 5'UTR luciferase reporter activation; 190,000 compounds, 1% hits; activation, % at 2 µM; SH-SY5Y APP 5'UTR luciferase reporter, luminescence; zero percent = DMSO vehicle wells;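 active = activation above a set limit, based on mean plus 3 SD of controls, cut at about 140% in these data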
STAT3 blocker: inhibitors of IL-6 induced STAT3 signaling; U3A cells, IL-6 STAT3-luciferase reporter, luminescence; host cell line lacks STAT1; AID 862; inhibition, % at 5.5 µM; 190,000 compounds, 0.89% hits;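 active = inhibition above the mean inhibition across all screened compounds plus 3 SD, cut at about 44% in these data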;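 also: 0% = DMSO only wells and 100% = 100 µM nifuroxazide control wells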
STAT1 activator: increases IFN-gamma driven STAT1 reporter signal; NIH 3T3 STAT1-luciferase reporter, luminescence; 100% = IFN-gamma alone, no compound; activation (% of control), % at 5.5 µM; 200,000 compounds, 2.6% hits; AID 932;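 active = activation above the screen-wide mean activation plus 3 SD, cut at about 130% in these data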;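 also: raw ratio to IFN-gamma control signal so 100% means no change and 0% no light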
STAT1 act conf: confirmation of STAT1 signaling activators; shares compounds with STAT1 activator; 1,200 compounds, 97% hits; activation (% of control), % at 5.7 µM; NIH 3T3 STAT1-luciferase reporter, IFN-gamma potentiation, luminescence; 100% = IFN-gamma EC80 alone, no compound;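 active = activation above a set limit carried over from the earlier primary STAT1 screen, cut at about 140% in these data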;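 also: simple ratio to median IFN-gamma plus DMSO wells so 0% means no light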
NFkB act STAT1ct: NF-kappaB activation in STAT1 activator counter-screen. AID 1306. 1,200 compounds, 43% hits. shares compounds with STAT1 activator. HEK293T NF-kB luciferase reporter, TNF-alpha stimulated, luminescence; 100% = TNF-alpha with vehicle only. activation (% of control), % at 5.7 µM;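 active = activation above the mean of solvent-only control wells plus 3 SD, set per campaign, cut at about 130% in these data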;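 also: TNF-alpha given at a submaximal dose yielding about 80% of full reporter signal; values are well signal over median control so 100% means no change and 0% no light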
STAT3 act 2: activates human STAT3, counter-screen to STAT1 activators; shares compounds with STAT1 activator; U3A cells STAT3-luciferase reporter, IL-6, luminescence; cells lack STAT1; 100 = IL-6 alone, no compound effect; activation (% of control), % at 5.7 µM; 1,200 compounds, 46% hits;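 active = activation above the solvent-only control well mean plus 3 SD, set per plate batch, cut at about 110% in these data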;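 also: 0% = no luminescence and 100% = median IL-6 plus DMSO wells; higher means more STAT3 reporter activation so hits are non-selective activators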
* marks the source's active call; other numbers are inactive results; / = not tested or not shown.

SMILES	NF-kB neuron act	STAT3 act	STAT1 inh	APP 5'UTR act	STAT3 blocker	STAT1 activator	STAT1 act conf	NFkB act STAT1ct	STAT3 act 2
Cc1ccc(N=Cc2cc(Br)cc(Cl)c2O)cc1	1.51	105.4	-6.7	-9.0	-1.7	104.5	/	/	/
CN1CCN(NC(=O)CN2C(=O)S/C(=C\c3c(Cl)cccc3Cl)C2=O)CC1	0.93	94.4	4.7	24.6	13.3	93.8	/	/	/
COc1ccc2cc3c(N)nn(C(=O)Cc4ccc(Cl)cc4)c3nc2c1	1.14	93.8	1.8	3.1	15.9	98.4	/	/	/
C=CCOC(=O)CN1C(=O)c2ccccc2C1=O	1	100.3	3.3	21.3	4.0	98.2	/	/	/
O=C(N=Nc1c(O)[nH]c2ccccc12)c1ccco1	2.88	109.4	-58.2	141.8*	-10.8	155.3*	179.2*	126.9	126.3*
Cc1nn(-c2ccc(Cl)c(Cl)c2Cl)c(=O)c2ccccc12	1.07	93.3	3.6	22.7	9.7	96.7	/	/	/
Cc1noc(C)c1N=Nc1ccc(Br)cc1C(=O)O	1.12	101.6	-3.9	3.5	4.3	103.9	/	/	/
CCc1c(C)[nH]c(C(=O)OCc2ccccc2)c1C	2.45	97.7	-58.9	24.0	7.1	152.5*	145.6*	118.3	91.7
CCCOCC(O)CCc1n[nH]c(=S)n1-c1ccccc1 (centres undefined)	0.93	96.0	-0.2	-9.1	7.0	98.4	/	/	/
Cc1cccc(C)c1NC(=S)N1CCC(c2ccccc2)C1 (centres undefined)	1	95.7	3.0	2.6	10.9	97.6	/	/	/
COC(=O)c1sc2nc3c(cc2c1N)CCCC3	8.23*	89.4	-70.1	164.4*	17.3	165.3*	227.1*	148.1*	101.1
CCN1C/C(=C/c2ccc(OC)c(O)c2)C(=O)/C(=C/c2ccc(OC)c(O)c2)C1	0.24	99.6	-253.6	-87.9	4.4	335.2*	108.7	137.8*	96.6
NC(=O)c1sc2nc3c(c(-c4ccco4)c2c1N)CCC3	0.7	95.5	-7.3	-9.9	9.1	102.2	/	/	/
O=Cc1ccnc(-c2ccc(OC(=O)c3ccco3)cc2)n1	1.03	97.1	1.2	6.1	5.8	98.2	/	/	/
O=C(Nc1ccccc1)Nc1ccc2ocnc2c1	2.07	92.0	-26.2	40.9	14.2	126.7	/	/	/
O=C(c1ccc(F)cc1)c1cnc(Nc2ccccc2)s1	2.44	109.3	-57.6	125.8	-8.8	152.8*	203.1*	134.9*	124.5*
CNc1oc(/C=C/c2ccccc2)nc1C#N	5.3*	103.0	-60.0	112.4	-8.2	154.5*	166.9*	136.2*	103.5
COc1ccc(-c2cc(C(F)(F)F)c(C#N)c(SCC(=O)Nc3nc(C)co3)n2)cc1	1.65	106.4	-3.2	5.6	4.1	102.9	/	/	/
Cc1ccc(NC(=O)Nc2cnc3ccccc3c2)cc1	3	102.0	-90.0	198.2*	4.8	181.0*	192.6*	128.8	111.4*
Cc1ccc2cc3c(N)c(C(=O)N4CCOCC4)sc3nc2c1	1.65	87.9	-61.8	178.0*	22.6	156.3*	117.3	103.9	110.7*
C/C(=N\NC(=O)c1nn(C)c(C)c1Br)c1ccc(NC(=O)c2ccccc2F)cc1	1.3	79.9	-62.3	112.5	26.4	156.2*	123.3	118.1	89.1
Cc1ccc(C(=O)C(C)OC(=O)C2CC(=O)N(C3CCCCC3)C2)cc1 (centres undefined)	1.73	99.7	-5.1	-17.8	3.2	104.8	/	/	/
O/N=C(/CCc1ccccc1)c1ccc2c(c1)OCCO2	2.55	104.7	-59.1	57.6	4.3	154.8*	154.5*	124.2	109.8
COc1ccc(/C=C2\SC(=O)N(CCNC(=O)C3CC4C=CC3C4)C2=O)cc1 (centres undefined)	9.48*	124.8	-63.8	202.5*	-27.5	158.6*	146.1*	149.9*	133.9*
c1c2c(cc3sc(N4CCOCC4)nc13)OCO2	3.16	86.2	-20.2	92.3	21.6	118.4	/	/	/
SMILES	NF-kB neuron act	STAT3 act	STAT1 inh	APP 5'UTR act	STAT3 blocker	STAT1 activator	STAT1 act conf	NFkB act STAT1ct	STAT3 act 2
Cc1ccsc1C(=O)N/N=C/c1ccc2c(c1)OCO2	6.15*	70.5	-68.3	158.1*	37.2	161.1*	225.8*	105.8	92.4
COc1ccc(C(=O)/C=C/Nc2cccc(C)n2)cc1OC	4.12*	100.8	-85.7	36.2	1.2	171.0*	209.4*	130.4	107.7
Cc1sc2nc3c4ccccc4c(NCc4ccco4)nn3c(=O)c2c1C	3.75*	104.0	-61.8	135.9*	-0.5	156.6*	207.9*	154.9*	114.4*
O=c1c2ccccc2cnn1-c1ccc(Br)cc1	6.36*	127.7	-58.2	124.3	-33.8	152.0*	214.1*	141.8*	140.8*
CCn1cc(C(=O)NCc2ccc(Cl)cc2)c(=O)c2cc(S(=O)(=O)N3CCOCC3)ccc21	0.93	101.5	12.0	14.6	-1.7	89.6	/	/	/
O=C(Nc1nc2ccc(F)cc2s1)c1cccs1	7.38*	87.4	-60.1	111.8	19.4	159.0*	246.1*	131.6	104.5
COc1ccc2cc(-c3nc4ccccc4n3C)c(=O)oc2c1	3.39*	103.0	-53.2	91.8	0.2	154.7*	168.9*	123.8	117.1*
Cc1cnc(NC(=O)CSc2ccccc2)s1	1.79	101.2	-11.9	24.1	4.5	110.9	/	/	/
O=C(Nc1ccc2oc(-c3ccccc3)nc2c1)c1ccco1	5.11*	105.8	-76.8	177.7*	-4.0	167.5*	201.7*	134.1*	106.8
O=C(Nc1ccc2nc3ccccc3nc2c1)c1ccccc1	3.78*	79.1	-99.8	197.9*	26.5	190.0*	229.9*	135.9*	99.8
Cc1cccc(C)c1OCC(=O)Nc1ccc(N2CCOCC2)cc1	1.19	99.7	-1.2	1.2	1.7	100.1	/	/	/
Cc1ccc(C(=O)C(C)OC(=O)c2ccccc2[N+](=O)[O-])cc1 (centres undefined)	9.63*	109.5	-90.7	172.9*	-14.0	180.7*	213.4*	132.8	127.3*
COc1cc(SC)ccc1C(=O)Nc1ncc(Cl)cc1Cl	3.78*	87.6	-54.5	142.0*	18.8	151.2*	174.3*	125.4	93.8
C/C(CC(=O)Nc1ccc(C)c(Cl)c1)=N\NC(=O)c1ccco1	0.94	90.9	-18.9	57.4	15.6	117.4	/	/	/
CC(=O)Nc1cccc(NC(=O)c2cc3ccccc3o2)c1	3.44*	92.5	-61.6	125.1	10.6	156.5*	178.3*	135.5*	109.2
O=C(CNc1cccc2ccccc12)N/N=C/C(Br)=C/c1ccccc1	0.78	90.5	9.7	-7.3	14.6	91.2	/	/	/

Compound activity from PubChem BioAssay.
